Source: PubChem BioAssay (several laboratories)
NCF1 inh = p47phox (human) inhibition | P14598 | p47phox/p22phox peptide binding, fluorescence polarization, 2 h | inhibition, % at 24.7 µM | actives 0.53% (n = 220,000) | AID 1274;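 active = inhibition above about 30%, limit read from the data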;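 note: 0% = p47phox with labelled peptide and 100% = labelled peptide alone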
RAM inhibit = blocks the yeast RAM network; actives 1.8% (n = 190,000); S. cerevisiae dse1pr::URA3 reporter, 5-FOA growth OD615, 2 d; analog-sensitive cbk1-as2 kinase mutant strain; AID 868; inhibition, % at 50 µM;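 active = inhibition above a set limit, 3 SD over mean compound inhibition, cut at about 8.4% in these data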;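 note: 0% = DMSO-only wells with no growth and 100% = 10 µM 1-NA-PP1 full growth; inhibition rescues growth on 5-FOA so higher OD means more RAM inhibition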
p-CIP stab down = compounds decreasing mouse p/CIP protein stability. Q05BA5. F442A p/CIP-EGFP cells, EGFP fluorescence, 16 h. decrease of EGFP signal, % at 10 µM. actives 0.01% (n = 290,000). AID 1984;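 active = EGFP signal decrease of at least 30% at 10 µM or well 3 SD below plate mean, unless failing retest; inactive = the rest, including hits failing retest or dose response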
Target sequence (Q05BA5 1-1403): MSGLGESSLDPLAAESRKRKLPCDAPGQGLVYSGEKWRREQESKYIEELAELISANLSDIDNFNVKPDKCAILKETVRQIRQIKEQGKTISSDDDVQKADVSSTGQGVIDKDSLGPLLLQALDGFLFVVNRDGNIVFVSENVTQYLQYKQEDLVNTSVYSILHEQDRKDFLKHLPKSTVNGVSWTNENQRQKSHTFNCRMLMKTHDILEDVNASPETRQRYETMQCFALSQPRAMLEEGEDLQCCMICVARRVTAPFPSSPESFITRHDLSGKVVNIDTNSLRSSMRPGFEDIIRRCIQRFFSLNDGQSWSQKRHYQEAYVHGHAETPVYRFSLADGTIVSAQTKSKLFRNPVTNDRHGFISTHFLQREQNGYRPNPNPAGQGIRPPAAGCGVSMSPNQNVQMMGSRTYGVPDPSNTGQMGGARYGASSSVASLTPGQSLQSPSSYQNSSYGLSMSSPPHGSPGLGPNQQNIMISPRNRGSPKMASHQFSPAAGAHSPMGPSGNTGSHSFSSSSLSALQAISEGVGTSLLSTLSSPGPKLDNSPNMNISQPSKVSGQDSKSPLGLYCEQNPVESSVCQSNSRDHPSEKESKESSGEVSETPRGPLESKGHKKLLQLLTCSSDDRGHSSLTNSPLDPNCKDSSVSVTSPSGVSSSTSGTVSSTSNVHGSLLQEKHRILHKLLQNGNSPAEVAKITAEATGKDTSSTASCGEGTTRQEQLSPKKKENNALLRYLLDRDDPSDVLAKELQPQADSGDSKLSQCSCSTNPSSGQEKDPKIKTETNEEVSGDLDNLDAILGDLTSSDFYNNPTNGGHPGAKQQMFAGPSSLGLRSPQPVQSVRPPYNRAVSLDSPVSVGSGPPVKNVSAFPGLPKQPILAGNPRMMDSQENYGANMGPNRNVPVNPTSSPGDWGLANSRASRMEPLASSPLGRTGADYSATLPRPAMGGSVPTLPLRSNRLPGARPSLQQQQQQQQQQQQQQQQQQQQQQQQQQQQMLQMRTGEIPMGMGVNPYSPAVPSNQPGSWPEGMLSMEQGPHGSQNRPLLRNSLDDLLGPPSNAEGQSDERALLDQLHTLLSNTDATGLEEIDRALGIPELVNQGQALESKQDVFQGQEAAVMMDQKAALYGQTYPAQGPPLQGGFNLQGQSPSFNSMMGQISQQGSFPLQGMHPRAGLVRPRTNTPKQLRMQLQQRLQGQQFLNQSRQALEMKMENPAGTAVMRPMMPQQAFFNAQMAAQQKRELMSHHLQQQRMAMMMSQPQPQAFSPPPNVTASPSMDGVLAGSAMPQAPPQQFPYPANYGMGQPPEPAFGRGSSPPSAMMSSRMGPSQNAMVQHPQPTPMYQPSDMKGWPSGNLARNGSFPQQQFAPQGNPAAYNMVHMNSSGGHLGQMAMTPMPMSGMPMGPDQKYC
Dynein transport = blocks dynein driven cargo transport along microtubules | actives 0.47% (n = 220,000) | 3617.4 mouse cells, GR-EGFP nuclear translocation imaging; test concentration mostly 20 µM; stimulated with dexamethasone, 1 µM; hits give low values | z-score, hits read low;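 active = plate z-score of nuclear minus cytoplasmic receptor signal below a set negative limit, without overly bright fluorescence or cell loss, cut at about -3.5 in these data, passing the limit was not always enough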;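 note: z-score of nuclear minus cytoplasmic ring GR-EGFP intensity difference per well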
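Also added: dexamethasone, 1.0 µM final. Medium: tet-free, stripped-serum medium. Detection: fixed, Hoechst-stained cells imaged at 10x for EGFP. Read-out: nuclear-to-cytoplasmic GR-EGFP distribution per well. Times: induction 48 h, compound 1 h, agonist 30 min.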
The depositor's hits bear a star. A selection: hits, their analogues and other compounds. The true share with any hit is near 1.9%.

What do the screens show for `COCCCNC(=S)N1CCN(C(c2ccccc2)c2ccccc2)CC1`?
p-CIP stab down: -5

What do the screens show for `O=C(CCC(=O)N1CCc2ccccc2C1)NCCc1ccc(Cl)cc1`?
p-CIP stab down: -10

What do the screens show for `CCN(c1ccccc1)S(=O)(=O)c1cc(C(=O)Nc2ccc(F)c(F)c2)ccc1F`?
NCF1 inh: -16; RAM inhibit: 11*; p-CIP stab down: -2; Dynein transport: -0.54

Results for Cn1cnc([N+](=O)[O-])c1S(=O)(=O)c1cccc(Cl)c1 ?
NCF1 inh: -1; RAM inhibit: 2; p-CIP stab down: 6; Dynein transport: -3.3

What do the screens show for `O=C(C/C=N/OCc1ccc(F)cc1Cl)c1cnc(-c2ccccc2)s1`?
NCF1 inh: -20; RAM inhibit: 9.7*; p-CIP stab down: 7; Dynein transport: -0.32

How did O=[N+]([O-])c1ccc(SCc2ccncc2)nc1 do in these assays?
p-CIP stab down: -2

Results for COc1cc(S(=O)(=O)Nc2cccc(C)c2)ccc1N=Cc1c(C)[nH]n(-c2ccccc2)c1=O ?
NCF1 inh: -30; RAM inhibit: 8.5*; p-CIP stab down: 1; Dynein transport: 0.28

What do the screens show for `FC(F)(F)c1cc(-c2ccco2)nc(-n2nc(C(F)(F)F)cc2C2CC2)n1`?
NCF1 inh: -4; RAM inhibit: 9.1*; p-CIP stab down: 0; Dynein transport: -1.6

What do the screens show for `O=C(c1cc(COc2c(F)cccc2F)on1)N1CCC(c2ccccc2Cl)C1` (stereo not drawn)?
NCF1 inh: -12; RAM inhibit: 8.4*; p-CIP stab down: 1; Dynein transport: 2.6

How did CCOc1ccc(C2/C(=C(\O)c3ccc4c(c3)OCCO4)C(=O)C(=O)N2CCN2CCOCC2)cc1OC (stereo not drawn) do in these assays?
p-CIP stab down: -20

What do the screens show for `CC(=O)Nc1ccc(C(=O)CN2CCN(c3ccccc3)CC2)cc1`?
p-CIP stab down: -26

How did CCCCSc1nc(O)c(C2OC(=O)c3c2ccc(OC)c3OC)c(=O)n1C (stereo not drawn) do in these assays?
NCF1 inh: -16; RAM inhibit: 0; p-CIP stab down: -5; Dynein transport: -0.92

How did Cc1ccc(CN(C(=O)c2ccc([N+](=O)[O-])cc2)C2CCS(=O)(=O)C2)o1 (stereo not drawn) do in these assays?
p-CIP stab down: 6

What do the screens show for `Cc1nn(C)c(C)c1C(C)NC(=O)c1cc(COc2ccc(F)c(F)c2)on1` (stereo not drawn)?
p-CIP stab down: -13

What do the screens show for `COc1ccc(/C=C/C(=O)c2ccc3c4c(cccc24)CC3)cc1`?
NCF1 inh: -11; RAM inhibit: 8.8*; p-CIP stab down: -7; Dynein transport: 0.44

What do the screens show for `CCc1ccc(N(CC(=O)NCc2ccco2)C(=O)CCC(=O)Nc2ccccn2)cc1`?
p-CIP stab down: 5

What do the screens show for `Cc1ccc(-c2noc(C3CCCN(C(=O)c4ccc(F)cc4F)C3)n2)cc1` (stereo not drawn)?
NCF1 inh: 6; RAM inhibit: 1; p-CIP stab down: -4; Dynein transport: 0.88

Results for O=[N+]([O-])c1cnc(Sc2ccncn2)s1 ?
NCF1 inh: -6; p-CIP stab down: -19; Dynein transport: -5.1*

How did CCNc1nc(NCC)nc(SCCOC(=O)Nc2ccc(Cl)cc2Cl)n1 do in these assays?
NCF1 inh: -11; RAM inhibit: 10*; p-CIP stab down: 1; Dynein transport: 0.2

What do the screens show for `COc1ccc(NC(=O)c2ccc(-n3nc(C)cc3C)cc2)cc1OC`?
NCF1 inh: 38*; RAM inhibit: 0; p-CIP stab down: -3; Dynein transport: -0.8

What do the screens show for `COCCNC(=O)C(c1ccc(F)cc1)N(CCOC)C(=O)CCC(=O)Nc1nccs1` (stereo not drawn)?
NCF1 inh: 4; RAM inhibit: 1; p-CIP stab down: -7; Dynein transport: 0.12

How did CCNS(=O)(=O)c1ccc(CCC(=O)Nc2ccccc2)cc1 do in these assays?
NCF1 inh: -10; RAM inhibit: 2; p-CIP stab down: -6; Dynein transport: -0.51

How did CCN(CC)S(=O)(=O)c1ccc(N2CCOCC2)c(NC(=O)CC(C)(C)C)c1 do in these assays?
NCF1 inh: -11; p-CIP stab down: -7; Dynein transport: 0.87

Results for Cc1ccccc1-c1nsc(SCC(=O)Nc2ccc3c(c2)OCO3)n1 ?
NCF1 inh: -17; RAM inhibit: 9.4*; p-CIP stab down: -8; Dynein transport: -0.24

Results for COc1ccc(NS(=O)(=O)c2c(C)cc(C)cc2C)cn1 ?
p-CIP stab down: -15

Results for Cc1nc(SCc2ccc([N+](=O)[O-])cc2)nc2ccccc12 ?
NCF1 inh: -8; RAM inhibit: 9.5*; p-CIP stab down: -5; Dynein transport: -0.31

How did Cn1cnnc1Sc1ccc(/C=C/C(=O)c2ccc(O)cc2)cc1[N+](=O)[O-] do in these assays?
NCF1 inh: 12; RAM inhibit: 8.4*; p-CIP stab down: 1; Dynein transport: -0.28

Results for CCc1cccc(NS(=O)(=O)c2ccc3c(c2)oc(=O)n3C)c1 ?
NCF1 inh: 40*; RAM inhibit: 0; p-CIP stab down: -2; Dynein transport: -0.3

Results for COc1ccc(C/C(N)=N/OC(=O)Cc2ccccc2)cc1OC ?
NCF1 inh: 115*; RAM inhibit: 1; p-CIP stab down: -4; Dynein transport: -0.018

How did CC(C)c1ccc(-c2noc(C3CCCN(C(=O)c4ccc(F)cc4F)C3)n2)cc1 (stereo not drawn) do in these assays?
NCF1 inh: -8; RAM inhibit: 10*; p-CIP stab down: -10; Dynein transport: -0.14

Results for O=C1/C(=C\c2ccc3ccccc3c2)CCCc2ccccc21 ?
NCF1 inh: -23; RAM inhibit: 11*; p-CIP stab down: -2; Dynein transport: -0.86

How did O=C(/C=C/c1cccc([N+](=O)[O-])c1)NCCSCc1ccc(Cl)cc1 do in these assays?
NCF1 inh: -15; RAM inhibit: 2; p-CIP stab down: -27; Dynein transport: 0.62

How did Cc1c2cnn(CC(=O)N3CCOCC3)c(=O)c2c(C)n1Cc1ccccc1F do in these assays?
p-CIP stab down: -1

Results for O=C(c1ccco1)N1CCN(Cc2nc(Cc3ccccc3)no2)CC1 ?
NCF1 inh: 131*; RAM inhibit: 0; p-CIP stab down: -11; Dynein transport: 0.52

Results for COc1ccc(NC(=O)CN(C)C(=O)CN2C(=O)c3ccc([N+](=O)[O-])cc3C2=O)cc1 ?
p-CIP stab down: -188

What do the screens show for `N/C(Cc1ccc([N+](=O)[O-])cc1)=N\OC(=O)COc1cccc2ccccc12`?
NCF1 inh: -10; RAM inhibit: 10*; p-CIP stab down: 3; Dynein transport: -0.57

Results for CCC(C)NC(=O)CSc1nnc(-c2ccc(Cl)cc2)n1N (stereo not drawn) ?
NCF1 inh: 53*; RAM inhibit: 0; p-CIP stab down: 4; Dynein transport: 0.6

What do the screens show for `CC(C)(C)c1cc(C(=O)NCCN2CCCC2)cc(C(C)(C)C)c1`?
NCF1 inh: -9; RAM inhibit: -1; p-CIP stab down: -2; Dynein transport: 0.34

How did CCOc1ccccc1OCCOc1ccccc1OC(C)C do in these assays?
NCF1 inh: -3; RAM inhibit: 18*; p-CIP stab down: -4; Dynein transport: -0.31
